From ChEMBL document CHEMBL5724801, “EUbOPEN Chemogenomics Library - Multiplex” (2024)
Where “and” joins values, the source holds several entries; their conditions need not be identical. Identical values can stand only once.

Tested on: HEK-293T
Test: Multiplex assay against HEK293T
Type: toxicity, cell-based
Settings: human
In short: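 On a CQ1 microscope at 37°C and 5% CO2, live cells were imaged after compound addition. They had been stained at seeding with Hoechst33342, BioTracker Green Microtubule Cytoskeleton Dye, MitoTracker Red and Annexin V Alexa Fluor 680. CellPathfinder machine-learning gating assigned cells to Hoechst high-intensity objects or normal cells, normal cells to healthy, pyknosed or fragmented nuclei, and pyknosed cells to mitotic or apoptotic. Tubulin, mitochondrial-mass and membrane-permeability phenotypes are per cents of healthy-nucleus cells.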

[1] = 12 h, 1 µM, compound concentration 1 uM
[2] = 12 h, 10 µM, compound concentration 10 uM
[3] = 24 h, 1 µM, compound concentration 1 uM
[4] = 24 h, 10 µM, compound concentration 10 uM
[5] = 48 h, 1 µM, compound concentration 1 uM
[6] = 48 h, 10 µM, compound concentration 10 uM

Structure (SMILES): Cl.Cl.N#Cc1ccc(O[C@@H]2c3ccccc3C[C@H]2N2CCC[C@@H](N)C2)c(Cl)c1
- Population Apoptotic (%) [1]: 8.75% and 10.31%
- Population Fragmented Nuclei (%) [1]: 2.35% and 6.14%
- Population Hoechst High Intensity Objects (%) [1]: 0%
- Population Membrane Permeable-Phenotype (%) [1]: 1.16% and 0%
- Population Mitochondria Different-Phenotype (%) [1]: 36.63% and 30%
- Population Mitotic Cells (%) [1]: 91.25% and 89.69%
- Population Normal (%) [1]: 100%
- Population Pyknosed Nuclei (%) [1]: 47.06% and 85.09%
- Population Tubulin-Different-Phenotype (%) [1]: 26.16% and 50%
- Total Cell Count [1]: 340 and 114
- Population Apoptotic (%) [2]: 22.15% and 32.8%
- Population Fragmented Nuclei (%) [2]: 4.33% and 4.76%
- Population Healthy Nuclei (%) [2]: 27.27% and 10.2%
- Population Hoechst High Intensity Objects (%) [2]: 0.86% and 0%
- Population Membrane Permeable-Phenotype (%) [2]: 0% and 13.33%
- Population Mitochondria Different-Phenotype (%) [2]: 28.57% and 33.33%
- Population Mitotic Cells (%) [2]: 77.85% and 67.2%
- Population Normal (%) [2]: 99.14% and 100%
- Population Pyknosed Nuclei (%) [2]: 68.4% and 85.03%
- Population Tubulin-Different-Phenotype (%) [2]: 71.43% and 93.33%
- Total Cell Count [2]: 233 and 147
- Population Apoptotic (%) [3]: 26.62% and 47.67%
- Population Fragmented Nuclei (%) [3]: 1.19% and 8.11%
- Population Hoechst High Intensity Objects (%) [3]: 0.2% and 0%
- Population Membrane Permeable-Phenotype (%) [3]: 2.03% and 0%
- Population Mitochondria Different-Phenotype (%) [3]: 30.14% and 50%
- Population Mitotic Cells (%) [3]: 73.38% and 52.33%
- Population Normal (%) [3]: 99.8% and 100%
- Population Pyknosed Nuclei (%) [3]: 30.5% and 77.48%
- Population Tubulin-Different-Phenotype (%) [3]: 42.9% and 56.25%
- Population Apoptotic (%) [4]: 63.58% and 76.03%
- Population Fragmented Nuclei (%) [4]: 3.91% and 5.04%
- Population Hoechst High Intensity Objects (%) [4]: 1.16% and 0%
- Population Membrane Permeable-Phenotype (%) [4]: 1.05% and 9.09%
- Population Mitochondria Different-Phenotype (%) [4]: 72.63% and 63.64%
- Population Mitotic Cells (%) [4]: 36.42% and 23.97%
- Population Normal (%) [4]: 98.84% and 100%
- Population Pyknosed Nuclei (%) [4]: 58.98% and 87.05%
- Population Tubulin-Different-Phenotype (%) [4]: 93.68% and 90.91%
- Total Cell Count [4]: 259 and 139
- Population Fragmented Nuclei (%) [5]: 2.55% and 7.63%
- Population Healthy Nuclei (%) [5]: 83.85% and 39.83%
- Population Hoechst High Intensity Objects (%) [5]: 0.11% and 0%
- Population Membrane Permeable-Phenotype (%) [5]: 7.35% and 0%
- Population Mitochondria Different-Phenotype (%) [5]: 44.61% and 70.21%
- Population Mitotic Cells (%) [5]: 90.62% and 66.13%
- Population Normal (%) [5]: 99.89% and 100%
- Population Apoptotic (%) [6]: 63.04% and 79.59%
- Population Fragmented Nuclei (%) [6]: 2.57% and 5.97%
- Population Healthy Nuclei (%) [6]: 58% and 20.9%
- Population Hoechst High Intensity Objects (%) [6]: 1.69% and 0.74%
- Population Membrane Permeable-Phenotype (%) [6]: 1.48% and 7.14%
- Population Mitochondria Different-Phenotype (%) [6]: 95.07% and 92.86%
- Population Mitotic Cells (%) [6]: 36.96% and 20.41%
- Population Normal (%) [6]: 98.31% and 99.26%
- Population Pyknosed Nuclei (%) [6]: 39.43% and 73.13%
- Population Tubulin-Different-Phenotype (%) [6]: 30.05% and 89.29%
- Total Cell Count [6]: 356 and 135

Structure (SMILES): O=C1NCc2ccc3c(-c4cccc(Cl)c4)c[nH]c3c21
- Population Apoptotic (%) [1]: 9.74% and 10.57%
- Population Fragmented Nuclei (%) [1]: 0.72% and 0.69%
- Population Hoechst High Intensity Objects (%) [1]: 0.36% and 0%
- Population Membrane Permeable-Phenotype (%) [1]: 0%
- Population Mitochondria Different-Phenotype (%) [1]: 41.8% and 23.81%
- Population Mitotic Cells (%) [1]: 90.26% and 89.43%
- Population Normal (%) [1]: 99.64% and 100%
- Population Pyknosed Nuclei (%) [1]: 55.4% and 84.83%
- Total Cell Count [1]: 279 and 145
- Population Apoptotic (%) [2]: 21.19% and 16.81%
- Population Fragmented Nuclei (%) [2]: 1.88% and 2.24%
- Population Healthy Nuclei (%) [2]: 27.23% and 13.43%
- Population Hoechst High Intensity Objects (%) [2]: 0.47% and 4.29%
- Population Membrane Permeable-Phenotype (%) [2]: 0%
- Population Mitotic Cells (%) [2]: 78.81% and 83.19%
- Population Normal (%) [2]: 99.53% and 95.71%
- Population Pyknosed Nuclei (%) [2]: 70.89% and 84.33%
- Population Tubulin-Different-Phenotype (%) [2]: 5.17% and 11.11%
- Total Cell Count [2]: 214 and 140
- Population Apoptotic (%) [3]: 26.79% and 11.65%
- Population Fragmented Nuclei (%) [3]: 3.63% and 0.67%
- Population Healthy Nuclei (%) [3]: 59.41% and 30.2%
- Population Hoechst High Intensity Objects (%) [3]: 0%
- Population Membrane Permeable-Phenotype (%) [3]: 0%
- Population Mitotic Cells (%) [3]: 73.21% and 88.35%
- Population Normal (%) [3]: 100%
- Population Pyknosed Nuclei (%) [3]: 36.96% and 69.13%
- Population Tubulin-Different-Phenotype (%) [3]: 7.78% and 8.89%
- Total Cell Count [3]: 303 and 149
- Population Apoptotic (%) [4]: 31.52% and 52.43%
- Population Fragmented Nuclei (%) [4]: 1.99% and 3.12%
- Population Healthy Nuclei (%) [4]: 24.7% and 16.41%
- Population Hoechst High Intensity Objects (%) [4]: 0% and 3.76%
- Population Membrane Permeable-Phenotype (%) [4]: 0% and 4.76%
- Population Mitochondria Different-Phenotype (%) [4]: 56.45% and 23.81%
- Population Mitotic Cells (%) [4]: 68.48% and 47.57%
- Population Normal (%) [4]: 100% and 96.24%
- Population Pyknosed Nuclei (%) [4]: 73.31% and 80.47%
- Population Tubulin-Different-Phenotype (%) [4]: 1.61% and 0%
- Total Cell Count [4]: 251 and 133
- Population Apoptotic (%) [5]: 20.62% and 21.52%
- Population Fragmented Nuclei (%) [5]: 3.28% and 0.63%
- Population Healthy Nuclei (%) [5]: 72.22% and 49.69%
- Population Hoechst High Intensity Objects (%) [5]: 0.5% and 0%
- Population Membrane Permeable-Phenotype (%) [5]: 0.35% and 0%
- Population Mitotic Cells (%) [5]: 79.38% and 78.48%
- Population Normal (%) [5]: 99.5% and 100%
- Population Pyknosed Nuclei (%) [5]: 24.49% and 49.69%
- Total Cell Count [5]: 398 and 159
- Population Apoptotic (%) [6]: 54.1% and 46.85%
- Population Fragmented Nuclei (%) [6]: 4.95% and 2.36%
- Population Hoechst High Intensity Objects (%) [6]: 0.45% and 0.78%
- Population Membrane Permeable-Phenotype (%) [6]: 0%
- Population Mitochondria Different-Phenotype (%) [6]: 83.15% and 38.46%
- Population Mitotic Cells (%) [6]: 45.9% and 53.15%
- Population Normal (%) [6]: 99.55% and 99.22%
- Population Pyknosed Nuclei (%) [6]: 54.95% and 87.4%
- Total Cell Count [6]: 223 and 128
